# Test results from ChEMBL document CHEMBL5385951, “Accraspiroketides A-B, Phenylnaphthacenoid-Derived Polyketides with Unprecedented [6 + 6+6 + 6] + [5 + 5] Spiro-Architecture” (2024).
# How the values were obtained:
# Assay type in all cases: functional
# [1] = system: Enterococcus faecium; experiment: Antibacterial activity against Enterococcus faecium clinical isolate K59-68 assessed as inhibition of bacterial growth incubated for 24 hrs by broth microdilution method
# In short: (§1)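 Broth microdilution per published protocols (CLSI dilution method for aerobically growing bacteria). E. faecium strains K59-68 and K60-39 are clonal complex 17 sub-cluster clinical bloodstream isolates from patients at University Hospital of North Norway. Ampicillin served as positive control and DMSO as negative control. MIC was determined from triplicate assays.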
# [2] = system: Staphylococcus aureus; experiment: Antibacterial activity against Staphylococcus aureus ATCC 25923 assessed as inhibition of bacterial growth incubated for 24 hrs by broth microdilution method
# [3] = system: Enterococcus faecium; experiment: Antibacterial activity against Enterococcus faecium clinical isolate K60-39 assessed as inhibition of bacterial growth incubated for 24 hrs by broth microdilution method; in short: as §1
# [4] = system: Enterococcus faecalis; experiment: Antibacterial activity against Enterococcus faecalis ATCC 29212 assessed as inhibition of bacterial growth incubated for 24 hrs by broth microdilution method
MIC [1] [µg/mL],MIC [2] [µg/mL],MIC [3] [µg/mL],MIC [4] [µg/mL],Structure (SMILES)
1.5,6.3,4.7,3.1,COc1cc2c(c(O)c1Cl)C(=O)c1c(cc3c(Cl)c(O)cc4c3c1O[C@@]41C(C)=C(C(=O)O)C(Cl)=C1Cl)C2(C)C
1.5,3.1,4,3.1,COc1cc2c(c(O)c1Cl)C(=O)c1c(cc3cc(O)cc4c3c1O[C@@]41C(C)=C(C(=O)O)C(Cl)=C1Cl)C2(C)C

Structure (SMILES),MIC [1] [µg/mL],MIC [2] [µg/mL],MIC [3] [µg/mL],MIC [4] [µg/mL]
CC1(C)S[C@@H]2[C@H](NC(=O)[C@H](N)c3ccccc3)C(=O)N2[C@H]1C(=O)O [AMPICILLIN],1.5,0.5,25,1
